Laboratory results taken from publication PMC3680915 (Biochemistry, 2013).
Entries after “also recorded” stand apart in the source; their conditions may differ.

Key:
Assay type in all cases: biochemical, bovine
[1] = target: T1, NADH:ubiquinone oxidoreductase (complex I) (Bos taurus, UniProt P25708); assay: NADH:FeCN oxidoreduction; conditions: 0.1 mM NADH, 1 mM FeCN, pH 7.5, 32 °C
[2] = target: T1, NADH:ubiquinone oxidoreductase (complex I); assay: NADH:APAD+ transhydrogenation
[3] = target: T1, NADH:ubiquinone oxidoreductase (complex I); assay: NADH:HAR oxidoreduction
[4] = target: T1, NADH:ubiquinone oxidoreductase (complex I); assay: Kinetic isotope effect in NAD; conditions: 1 mM FeCN, pH 7.5, 32 °C
[5] = target: T1, NADH:ubiquinone oxidoreductase (complex I); assay: Kinetic isotope effect in NAD; conditions: 3.5 mM HAR, pH 7.5, 32 °C
Method in brief: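 Bovine heart complex I with hexaammineruthenium(III) as acceptor, at 32 °C. Donor concentration series used NADH, [4R-2H]NADH, [4S-2H]NADH, APADH and [4S-2H]APADH in 20 mM Tris-HCl pH 7.5. pH dependence was measured with NADH versus [4S-2H]NADH at 0.1 mM. Reactions were enzyme-initiated and read at 340–380 nm (ε 4.81 mM–1 cm–1). Background-subtracted initial rates over ~15 s; mean of ≥3 measurements.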

Compound | IC50 for inhibition of the FeCN reaction [1] | IC50 for inhibition of the APAD+ reaction ([2]; 0.1 mM NADH, 1 mM APAD+, pH 7.5, 32 °C) | IC50 for inhibition of the HAR reaction ([3]; 0.1 mM NADH, 3.5 mM HAR, pH 7.5, 32 °C) | KIE in the APAD(H/D):FeCN reaction [4] | KIE in the APAD(H/D):HAR reaction [5] | IC50 for inhibition of the FeCN reaction ([1]; listed as Adenosine) | IC50 [2] [mM] | IC50 [3] [mM]
NC(=O)c1ccc[n+]([C@@H]2O[C@H](COP(=O)([O-])O)[C@@H](O)[C@H]2O)c1 [NMN^+, nicotinamide mononucleotide] | does not inhibit; also recorded: no inhibition | does not inhibit; also recorded: no inhibition | does not inhibit; also recorded: no inhibition | – | – | – | – | –
[2H]C1C=CN(C2OC(COP(=O)(O)OP(=O)(O)OCC3OC(n4cnc5c(N)ncnc54)C(O)C3O)C(O)C2O)C=C1C(C)=O (stereo not drawn) [S-APADD, [4S-^2H]APADH] | – | – | – | ~6.5 | ~3.5 | – | – | –
Nc1ncnc2c1ncn2[C@@H]1O[C@H](CO)[C@@H](O)[C@H]1O [adenosine] | no inhibition ^b | – | – | – | – | no discernible inhibition | 10 | 7
